# Screening results (PubChem BioAssay)
# A selection: hits, their analogues and other compounds. The true share with any hit is near 3.9%.
# TAAR1 ag = agonists of human TAAR1; Q96RJ0; CHO RD-HGA16 TAAR1, Fluo-8 calcium fluorescence; vehicle wells 0%, saturating PEA agonist 100%; activation, % at 3 µM; 360,000 tested, 0.99% active;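 active = activation above the mean activation of all test compounds in the run plus 3 SD, cut at about 38% in these data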
# Target sequence (Q96RJ0 whole entry, looked up): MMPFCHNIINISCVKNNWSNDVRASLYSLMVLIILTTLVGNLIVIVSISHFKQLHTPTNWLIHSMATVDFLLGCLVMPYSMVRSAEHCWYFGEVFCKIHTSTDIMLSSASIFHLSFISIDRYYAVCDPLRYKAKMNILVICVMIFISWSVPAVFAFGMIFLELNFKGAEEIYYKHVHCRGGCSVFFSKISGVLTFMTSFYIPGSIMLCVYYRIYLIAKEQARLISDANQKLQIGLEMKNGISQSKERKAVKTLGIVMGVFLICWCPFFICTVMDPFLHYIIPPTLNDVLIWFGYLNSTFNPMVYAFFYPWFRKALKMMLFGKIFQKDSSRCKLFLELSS
#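 Test system: RD-HGA16 (CHO) cells co-expressing Gα16 and hTAAR1 / Benchmarks: DMSO vehicle as 0%, PEA at EC100 as 100% / Repeats: no replicates (n 1) / Measure: % activation from peak over basal fluorescence ratio, DMSO-to-PEA scaled / Timing: 17-24 h plating, Fluo-8 75 min 37 °C, 30 min RT / Technique: kinetic Fluo-8 calcium fluorescence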
# OX1R antag-1 = human HCRTR1 antagonism. CHO/OX1R cells, Fluo-8 calcium fluorescence, orexin A. inhibition, % at 5 µM. 330,000 tested, 0.43% active. AID 434989;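 active = inhibition above its plate's threshold, mean inhibition of all tested compounds on the plate plus 3 SD, cut at about 37% in these data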;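 note: 0% = orexin A challenge wells and 100% = SB-334867-A antagonist wells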
# Target sequence (O43613 whole entry, looked up): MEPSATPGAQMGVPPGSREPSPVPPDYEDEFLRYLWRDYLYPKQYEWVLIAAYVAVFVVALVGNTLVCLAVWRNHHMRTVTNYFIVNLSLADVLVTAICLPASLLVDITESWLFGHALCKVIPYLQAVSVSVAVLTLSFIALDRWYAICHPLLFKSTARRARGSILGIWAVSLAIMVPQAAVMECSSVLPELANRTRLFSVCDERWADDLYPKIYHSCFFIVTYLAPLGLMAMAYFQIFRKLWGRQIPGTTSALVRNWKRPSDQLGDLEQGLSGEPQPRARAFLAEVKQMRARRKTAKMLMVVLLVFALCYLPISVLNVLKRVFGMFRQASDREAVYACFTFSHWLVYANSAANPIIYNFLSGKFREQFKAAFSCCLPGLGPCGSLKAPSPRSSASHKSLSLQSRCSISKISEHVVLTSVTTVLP
# CHO parental Ca = counter-screen for OX1R antagonists: effect in parental CHO cells | parental CHO-K1, ATP-induced calcium, Fluo-8 fluorescence | inhibition, % at 5.6 µM | 330,000 tested, 0.63% active | AID 463079;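 active = inhibition above that plate's mean sample inhibition plus 3 SD, cut at about 26% in these data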;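 note: 0% = ATP-challenged DMSO wells and 100% = DMSO wells without ATP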
#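 Test system: untransfected parental CHO cell line. Compound: one dose, 5.6 µM nominal. Detection: intracellular calcium via Fluo-8 no-wash fluorescent dye. Measure: % inhibition. Benchmarks: ATP-challenged DMSO wells low, unchallenged DMSO wells high.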
# OX1R antag-2 = antagonists of human orexin 1 receptor (OX1R); inhibition, % at 6.6 µM; O43613; AID 485270; 330,000 tested, 1.8% active; OX1R-expressing cells, FRET antagonist read-out; in the data active = inhibition mostly above about 38%, no sharp cut-off; inactive = mostly below about 40%;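 note: 0% = agonist challenge alone and 100% = reference antagonist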
# TAAR1 antagonist = antagonists of human TAAR1 | inhibition, % at 3 µM | CHO RD-HGA16 TAAR1, Fluo-8 calcium fluorescence, antagonist | Q96RJ0 | 360,000 tested, 1.5% active;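 active = inhibition above a per-plate cutoff, the mean inhibition of test compounds on that plate plus 3 SD, cut at about 49% in these data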;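 note: 0% = DMSO plus EC80 beta-PEA response and 100% = DMSO alone without agonist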
#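 Test system: hTAAR1-expressing CHO RD-HGA16 cells, Gα16-coupled; Probe or stimulus: EC80 β-phenethylamine stimulus; Compound dosing: single nominal final test compound concentration of 3 µM; Timing: 140 s kinetic read after compound, 140 s after agonist; Signal: Fluo-8 calcium-sensitive fluorescence; Measure: % inhibition of agonist calcium response; Controls: DMSO and EC80 PEA controls.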
# TAAR1 nonsel count = nonselective antagonist in TAAR1 antagonist counter-screen; counterscreen cell line, calcium fluorescence, antagonist mode; AID 651780; shares compounds with TAAR1 antagonist; 2,400 tested, 77% active; inhibition, % at 3 µM; in the data active = inhibition above about 22%;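 note: CHO-Ga16 host cells stimulated with ATP at an EC80 level; 0% = agonist EC80 plus vehicle and 100% = vehicle without agonist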
# TAAR1 antag conf = human TAAR1 antagonism, confirmed; shares compounds with TAAR1 antagonist; 2,400 tested, 40% active; TAAR1-expressing cells, fluorescence antagonist read-out; AID 651785; inhibition, % at 3 µM; in the data active = inhibition above about 49%;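 note: CHO-Ga16 host cells challenged with agonist PEA near its EC80; 0% = agonist at EC80 plus vehicle and 100% = vehicle with no agonist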
# Ga16 nonsel ag = counter-screen for TAAR1 antagonists: nonselective Ga16 agonists; shares compounds with TAAR1 antagonist; Ga16-expressing cells, calcium fluorescence, agonist counterscreen; activation, % at 3 µM; 2,400 tested, 18% active; in the data active = activation above about 12%;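 note: 0% = vehicle wells and 100% = saturating stimulus response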
# TAAR1 ag counter = counter-screen for human TAAR1 antagonists: TAAR1 agonists | hTAAR1 cell line, fluorescence activation, agonist mode | AID 651955 | shares compounds with TAAR1 antagonist | 2,400 tested, 2% active | activation, % at 3 µM; in the data active = activation above about 37%;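 note: CHO cells stably expressing TAAR1 with calcium dye readout; 0% = DMSO vehicle and 100% = full agonist response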
# Starred values were filed as active, the others as inactive; nt = not tested or not shown.
SMILES,TAAR1 ag,OX1R antag-1,CHO parental Ca,OX1R antag-2,TAAR1 antagonist,TAAR1 nonsel count,TAAR1 antag conf,Ga16 nonsel ag,TAAR1 ag counter
CCOC(=O)CCCCCC(=O)Nc1ccc2c(c1)C(=O)N([C@H](C)CO)C[C@@H](C)[C@@H](CN(C)S(=O)(=O)c1ccc(C)cc1)OCCCC[C@H](C)O2,1.5,nt,nt,nt,-3.9,nt,nt,nt,nt
O=C(CCc1ccccc1)c1c(O)cc(O)cc1O,3.2,1.8,3.8,15.6,67.8*,24.6*,30.3,4.3,0.6
CC(=O)Nc1ccc(C(=O)N/N=C/c2ccccc2OCc2ccccc2)cc1,13.3,-21.5,-21.9,17.0,52.4*,31.7*,41.7,6.0,5.4
Cc1nc(-c2cccc(NC(=O)c3ccc(Cl)c(S(=O)(=O)N4CCCC4)c3)c2)cs1,11.2,nt,nt,nt,62.1*,25.8*,44.8,10.3,5.7
COc1cccc(OC)c1C(=O)Nc1cc(C)nn1-c1nc2ccccc2[nH]1,7.8,-8.7,-19.8,17.5,69.2*,28.3*,48.9*,4.3,-0.3
COc1ccc(-n2nc(C(=O)NCC(=O)Nc3cc(OC)c(OC)c(OC)c3)c3ccccc3c2=O)cc1OC,16.4,-28.9,-25.2,-2.0,64.0*,28.6*,51.1*,7.1,13.4
CCc1nc2c(OCc3ccc(F)c(F)c3)cccn2c1N(C)C(=O)c1cccs1,5.2,nt,nt,nt,-16.8,nt,nt,nt,nt
COc1ccc(/C=C2\SC(=S)N(CCCC(=O)Nc3ccc(C(=O)O)cc3)C2=O)cc1OC,3.8,-10.6,-4.4,7.8,-24.4,nt,nt,nt,nt
O=C(CN1c2cccc3cccc(c23)S1(=O)=O)Nc1ccc(F)c(F)c1F,2.2,-31.4,-15.3,0.6,103.5*,9.2,11.7,3.8,4.9
Cc1cc(NC(=O)c2ccc3c(c2)OCCO3)ccc1NC(=O)c1cc2ccccc2o1,22.9,-19.5,-0.1,3.9,85.2*,38.4*,72.6*,9.3,23.6
CCCCNC(=S)NNC(=O)c1cccnc1,12.4,-8.3,-1.7,9.7,-7.9,nt,nt,nt,nt
COc1cccc(CNn2c(-c3cccc(C)c3)nc3ccccc3c2=O)c1O,4.4,-20.2,-20.1,15.3,54.2*,13.3,38.8,7.2,5.1
COc1ccc(CC(N)c2csc(NC(=O)Nc3ccc(F)cc3)n2)cc1 (stereo unspecified),12.7,nt,nt,nt,24.9,nt,nt,nt,nt
CC(C)C[C@H](NC(=O)[C@@H]1Cc2ccccc2CN1)C(=O)Nc1ccc(C(C)C)cc1,5.9,-31.7,-22.5,6.2,5.7,nt,nt,nt,nt
COc1ccc(NC(=S)Nc2nc(CC(=O)Nc3ccccc3OC)cs2)cc1,16.1,-0.9,6.4,10.0,42.7,nt,nt,nt,nt
Cc1nn(-c2ccccc2)c(Cl)c1C(=O)N1CCN(c2ncnc3c2cnn3-c2ccccc2)CC1,21.2,51.5*,78.0*,83.4*,78.5*,52.1*,63.1*,13.0*,11.1
O=C(c1ccc(CS(=O)Cc2ccc(Cl)cc2)o1)N1CCN(c2ccccn2)CC1 (stereo unspecified),9.7,-34.1,-17.9,16.3,5.5,nt,nt,nt,nt
CCN(C[C@H]1N[C@@](Cc2ccccc2)(C(=O)OC)[C@H]2C(=O)N(C)C(=O)[C@@H]12)S(=O)(=O)c1ccc(C(F)(F)F)cc1,13.7,-28.0,-30.2,-4.2,74.8*,22.7*,45.6,8.0,9.0
CCc1ccccc1S(=O)(=O)Cc1ccc(C(=O)N2CCN(c3ccccc3OC)CC2)o1,16.6,-12.7,-15.1,12.7,72.5*,28.6*,49.9*,18.4*,38.3*
COC(=O)C1=C(C)N(Cc2cccc(C(F)(F)F)c2)C(=NCc2ccc3c(c2)OCO3)NC1c1ccc(Cl)cc1 (stereo unspecified),29.0,nt,nt,nt,55.9*,36.6*,41.2,18.9*,52.4*
CC(C)(C)OC(=O)C[C@@H]1C/C=C\C[C@@H](CC(=O)N[C@H](CO)Cc2ccccc2)C(=O)N2CCC[C@H]2COC1=O,21.5,6.4,-8.0,6.1,67.4*,29.8*,50.3*,11.7*,11.3
CCc1nc(SCC(=O)Nc2nc3c(s2)CCCC3)c2ccccc2n1,5.9,-33.8,-25.1,15.6,-12.8,nt,nt,nt,nt
O=CNc1c(Cl)cc2c(c1Cl)Cc1cc([N+](=O)[O-])ccc1-2,0.8,nt,nt,nt,2.5,nt,nt,nt,nt
NS(=O)(=O)c1cccc(NC(=O)COC(=O)CSCc2ccccc2)c1,-2.2,2.2,-12.3,6.0,0.5,nt,nt,nt,nt
NS(=O)(=O)c1ccc(NC(=O)C2CCCN(S(=O)(=O)c3ccc(F)cc3)C2)cc1 (stereo unspecified),9.4,-1.1,-4.3,10.3,-9.8,nt,nt,nt,nt
SMILES,TAAR1 ag,OX1R antag-1,CHO parental Ca,OX1R antag-2,TAAR1 antagonist,TAAR1 nonsel count,TAAR1 antag conf,Ga16 nonsel ag,TAAR1 ag counter
CC(C)(C)OC(=O)C[C@@H]1C/C=C\C[C@@H](CC(=O)N[C@H](CO)Cc2ccccc2)C(=O)NC[C@H](c2ccccc2)OC1=O,16.1,4.5,-6.8,10.8,52.5*,22.9*,41.3,5.6,7.1
O=C(Nc1cccc(S(=O)(=O)N2CCCCCC2)c1)c1cc(=O)c2ccccc2o1,12.8,-9.8,3.5,39.3,78.8*,42.3*,57.3*,14.9*,12.7
CC(C)(C)OC(=O)NCCCC[C@H](NC(=O)c1[nH]cnc1C(=O)Nc1ccc(CNC(=O)OC(C)(C)C)cc1)C(=O)OC(C)(C)C,13.3,-41.2,-31.8,24.8,64.8*,28.4*,49.2*,7.8,7.3
CC(C)c1ccc(NC(=O)C(c2ccc3c(c2)OCO3)N2CCCCC2)cc1 (stereo unspecified),6.2,-37.5,-4.7,1.8,-8.0,nt,nt,nt,nt
Cc1ccc(SCCC(=O)N/N=C/c2ccccc2O)cc1,21.6,-5.5,-7.3,28.7,5.7,nt,nt,nt,nt
COc1ccc(O)c(/C=N/NC(=S)NCCc2ccccc2)c1,21.6,-16.6,0.0,20.1,53.9*,27.1*,56.5*,14.8*,43.9*
OC(c1cc(F)cc(Cl)c1)c1ncc(-c2ccccc2C(F)(F)F)[nH]1 (stereo unspecified),12.0,nt,nt,nt,-10.7,nt,nt,nt,nt
Cc1nn(CC(=O)Nc2c(F)c(F)cc(F)c2F)c(=O)c2cccn12,4.6,-23.8,0.1,-4.7,-4.8,nt,nt,nt,nt
Cc1ccc(C(C)C)c(OCc2ccc(C(=O)N/N=C/c3cccc(O)c3O)cc2)c1,1.6,-7.4,-2.1,10.8,77.4*,46.6*,80.0*,6.8,12.1
COc1ccc(OC)c(NC(=O)Cc2csc(NC(=O)Nc3ccccc3OC)n2)c1,22.9,-6.3,2.9,18.8,65.4*,39.3*,54.3*,10.9,11.8
CCOC(=O)Cc1csc(NC(=O)CC(C)(C)C)n1,2.9,-9.6,-3.4,7.9,-14.7,nt,nt,nt,nt
